Assay results: ChEMBL document CHEMBL1132255, “Structure-activity relationships for 5-substituted 1-phenylbenzimidazoles as selective inhibitors of the platelet-derived growth factor receptor” (J Med Chem, 1999)

Tests used:
[1] = biological target: Platelet-derived growth factor receptor beta (Mus musculus, UniProt P05622); assay: Inhibition of [32P]ATP incorporated (phosphorylation) into glutamate-tyrosine copolymer substrate by mouse platelet-derived growth factor receptor beta
Summary of the method: (§1)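 Enzymes were intracellular tyrosine kinase domain fragments (human FGFR-1 […], mouse PDGFR-β […]), 60–75 ng per reaction, in 25 mM HEPES pH 7.4 with 150 mM NaCl, 10 mM MnCl₂, 0.2 mM sodium orthovanadate, Glu-Tyr (4:1) random copolymer substrate and varied inhibitor. Reactions were started with [³²P]ATP (0.4 μCi), run 10 min at 25 °C and stopped with 15% TCA. IC50 was taken as the concentration reducing ³²P incorporation into the copolymer.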

[2] = biological target: Fibroblast growth factor receptor 1 (Homo sapiens, UniProt P11362); assay: Inhibition of [32P]ATP incorporated (phosphorylation) into glutamate-tyrosine copolymer substrate by human fibroblast growth factor receptor 1; summary of the method: as §1
[3] = biological target: T1, Platelet-derived growth factor receptor (PDGFr) (Rattus norvegicus, UniProt P20786+Q05030); assay: Inhibition of Platelet-derived growth factor receptor beta autophosphorylation in Rat aorta vascular smooth muscle cells(RAVSMC).
[4] = biological target: T1, Platelet-derived growth factor receptor (PDGFr); assay: Inhibition of Platelet-derived growth factor receptor beta autophosphorylation in Rat aorta vascular smooth muscle cells(RAVSMC)

Sequence of Platelet-derived growth factor receptor beta (P05622 whole entry, the tested form may be a part): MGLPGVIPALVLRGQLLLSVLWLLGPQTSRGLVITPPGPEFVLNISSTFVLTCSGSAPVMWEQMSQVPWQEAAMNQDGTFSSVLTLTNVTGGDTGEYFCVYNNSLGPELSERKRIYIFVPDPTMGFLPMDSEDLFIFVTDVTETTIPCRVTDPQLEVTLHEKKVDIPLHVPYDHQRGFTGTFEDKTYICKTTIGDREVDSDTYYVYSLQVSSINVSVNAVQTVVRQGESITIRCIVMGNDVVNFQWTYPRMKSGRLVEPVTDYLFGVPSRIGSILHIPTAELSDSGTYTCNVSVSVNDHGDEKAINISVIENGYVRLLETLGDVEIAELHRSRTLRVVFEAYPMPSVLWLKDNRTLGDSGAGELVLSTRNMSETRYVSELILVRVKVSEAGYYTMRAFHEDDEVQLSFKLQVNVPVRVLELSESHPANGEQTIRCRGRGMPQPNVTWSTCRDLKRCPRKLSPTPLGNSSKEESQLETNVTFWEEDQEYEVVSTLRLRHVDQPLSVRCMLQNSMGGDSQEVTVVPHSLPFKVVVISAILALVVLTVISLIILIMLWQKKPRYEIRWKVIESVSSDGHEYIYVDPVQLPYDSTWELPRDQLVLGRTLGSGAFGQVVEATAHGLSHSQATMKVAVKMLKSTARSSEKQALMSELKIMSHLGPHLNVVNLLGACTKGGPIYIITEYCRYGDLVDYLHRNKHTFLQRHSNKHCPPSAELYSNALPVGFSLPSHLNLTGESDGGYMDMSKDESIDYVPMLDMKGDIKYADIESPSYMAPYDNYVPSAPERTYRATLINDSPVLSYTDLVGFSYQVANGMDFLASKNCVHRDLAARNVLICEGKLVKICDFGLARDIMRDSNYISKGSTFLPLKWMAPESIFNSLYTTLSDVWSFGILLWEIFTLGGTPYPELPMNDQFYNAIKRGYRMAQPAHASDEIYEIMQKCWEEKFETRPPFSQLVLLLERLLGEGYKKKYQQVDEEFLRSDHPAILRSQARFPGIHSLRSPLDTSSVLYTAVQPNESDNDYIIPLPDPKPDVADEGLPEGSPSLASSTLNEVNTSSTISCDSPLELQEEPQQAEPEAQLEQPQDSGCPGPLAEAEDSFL
Sequence of Fibroblast growth factor receptor 1 (P11362 whole entry): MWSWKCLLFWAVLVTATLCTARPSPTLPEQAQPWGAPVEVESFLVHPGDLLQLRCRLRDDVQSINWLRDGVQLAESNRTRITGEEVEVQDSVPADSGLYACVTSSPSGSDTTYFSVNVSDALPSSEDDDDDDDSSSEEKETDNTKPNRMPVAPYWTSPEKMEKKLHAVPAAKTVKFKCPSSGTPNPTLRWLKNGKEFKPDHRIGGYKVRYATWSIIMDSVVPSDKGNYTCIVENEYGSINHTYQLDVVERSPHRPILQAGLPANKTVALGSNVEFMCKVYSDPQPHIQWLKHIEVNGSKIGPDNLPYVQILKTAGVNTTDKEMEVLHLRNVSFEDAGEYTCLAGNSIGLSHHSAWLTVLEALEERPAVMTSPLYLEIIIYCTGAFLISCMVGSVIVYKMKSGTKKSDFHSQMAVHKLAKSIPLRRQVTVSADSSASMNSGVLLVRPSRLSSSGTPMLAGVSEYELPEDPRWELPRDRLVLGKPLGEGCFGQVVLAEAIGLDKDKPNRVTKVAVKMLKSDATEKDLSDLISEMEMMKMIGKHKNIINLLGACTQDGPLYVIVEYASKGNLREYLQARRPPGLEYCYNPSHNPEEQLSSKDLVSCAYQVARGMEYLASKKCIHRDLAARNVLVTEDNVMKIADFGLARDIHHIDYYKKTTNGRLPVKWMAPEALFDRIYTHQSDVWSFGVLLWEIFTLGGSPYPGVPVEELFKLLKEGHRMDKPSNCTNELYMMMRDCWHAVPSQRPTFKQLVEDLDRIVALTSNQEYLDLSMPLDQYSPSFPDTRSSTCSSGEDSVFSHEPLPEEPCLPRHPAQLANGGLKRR

Compound | IC50 [1] | IC50 [2] | IC50 [3] | IC50 [4]
COc1cc2ncn(-c3ccccc3)c2cc1CO | 370 nM | 11000 nM |  | 
C=CCc1c(O)ccc2c1ncn2-c1ccccc1 | > 50000 nM | > 50000 nM |  | 
COc1c(O)ccc2c1ncn2-c1ccccc1 | > 50000 nM | > 50000 nM |  | 
COc1ccc2c(c1)ncn2-c1ccc(N)cc1 | 280 nM |  | 1360 nM | 
OCC(O)COc1ccc2c(c1)ncn2-c1ccccc1 (stereo not drawn) | 310 nM |  |  | 
C=CCOc1ccc2c(ncn2-c2ccccc2)c1Br | > 50000 nM | > 50000 nM |  | 
c1ccc(-n2cnc3cc(OCC4CO4)ccc32)cc1 (stereo not drawn) | 320 nM | 18000 nM |  | 
C=CCOc1ccc2c(c1)ncn2-c1ccccc1 | 610 nM |  |  | 
COC(=O)c1cc2c(cc1OC)ncn2-c1ccccc1 | 870 nM |  |  | 
NCCOc1ccc2c(c1)ncn2-c1ccccc1 | 650 nM |  |  | 
CN(C)CCCOc1ccc2c(c1)ncn2-c1ccccc1 | 150 nM |  |  | 
c1ccc(-n2cnc3cc(SCCCN4CCOCC4)ccc32)cc1 | > 50000 nM | 24000 nM |  | 
Oc1cccc2c1ncn2-c1ccccc1 | 14000 nM |  |  | 
Oc1ccc2c(ncn2-c2ccccc2)c1Br | > 50000 nM | > 50000 nM |  | 
COc1cc2ncn(-c3ccccc3)c2cc1C=O | 1000 nM | 25000 nM |  | 
c1ccc(-n2cnc3cc(OCCN4CCOCC4)ccc32)cc1 | 730 nM |  |  | 790 nM
OCCCCOc1ccc2c(c1)ncn2-c1ccccc1 | 450 nM |  |  | 
CCOc1ccc2c(c1)ncn2-c1ccccc1 | 240 nM | 26000 nM |  | 
COc1ccc2c(ncn2-c2ccccc2)c1O |  | > 50000 nM |  | 
CCCOc1ccc2c(c1)ncn2-c1ccccc1 | 250 nM |  |  | 
CN(C)CCCCOc1ccc2c(c1)ncn2-c1ccccc1 | 160 nM | 6800 nM |  | 
COc1ccc2c(ncn2-c2ccccc2)c1OC | > 50000 nM | > 50000 nM |  | 
CSc1ccc2c(c1)ncn2-c1ccccc1 | 740 nM | 27000 nM |  | 
c1ccc(-n2cnc3cc(OCCCN4CCOCC4)ccc32)cc1 | 170 nM |  |  | 
